ChEMBL document CHEMBL1122387, “Synthesis and biological evaluation of sparsomycin analogues” (1983)

Experiments:
Osteoclast-like = assay: Percent inhibition of [75Se]- selenomethionine incorporation in the protein synthesis assay in bone marrow cell lines at a concentration of 10 E-4; format: functional, Mus musculus
In short: (§1)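 Protein synthesis in 6×10^5 cells per well (3×10^6 cells/mL), from CD-1 mouse femoral marrow or ip-passaged DBA/2 P388 cells. Medium is Spinner's (10% heat-inactivated FCS for P388). 0.2 μCi L-[75Se]selenomethionine is added with compound, 2 h at 37 °C, 5% CO2, rocked. Cells are harvested and gamma-counted. % inhibition versus control cpm (ethanol controls where used), six replicate wells; puromycin or sparsomycin serves as control.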

P388 [1] = assay: Percent inhibition of [75Se]- selenomethionine incorporation in the protein synthesis assay in P388 cell lines at a concentration of 10 E-4 M; format: functional; settings: Mus musculus; in short: as §1
P815 [2] = assay: Percent inhibition of [75Se]- selenomethionine incorporation in the protein synthesis assay in P815 cell lines at a concentration of 10 E-4 M; format: functional; settings: Mus musculus
In short: (§2)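 P815 mastocytoma cells are cultured in complete DMEM and plated at 6×10^5 cells per well in CDMEM. 0.2 μCi L-[75Se]selenomethionine is added with compound, 2 h at 37 °C, 5% CO2, on a rocker. Cells are harvested and gamma-counted. % inhibition is taken versus control cpm (ethanol controls where used), four replicate wells.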

[3] = Percent inhibition of [75Se]- selenomethionine incorporation in the protein synthesis assay in bone marrow cell lines at a concentration of 10 E-3; format: functional, Mus musculus; in short: as §1
P388 [4] = assay: Percent inhibition of [123I]UdR incorporation in the DNA synthesis assay in P388 cell lines at a concentration of 10 E-3 M; format: functional; settings: Mus musculus, in the assay text read “[125I]UdR” for “[123I]UdR”
In short: (§3)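 DNA synthesis over 2 h at 37 °C, 5% CO2, on a rocker. Wells hold 6×10^5 cells (3×10^6 cells/mL): femoral marrow from male CD-1 mice, or P388 ascites cells kept by ip passage in DBA/2 mice. Medium is αMEM. Label is 0.1 μCi 125IUdR in 2×10^-5 M FUdR. Cells are harvested and gamma-counted. % inhibition versus control cpm, six replicate wells; ara-C serves as control.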

P388 [5] = assay: Percent inhibition of [75Se]- selenomethionine incorporation in the protein synthesis assay in P388 cell lines at a concentration of 10 E-3 M; format: functional; settings: Mus musculus; in short: as §1
P815 [6] = assay: Percent inhibition of [75Se]- selenomethionine incorporation in the protein synthesis assay in P815 cell lines at a concentration of 10 E-3 M; format: functional; settings: Mus musculus; in short: as §2
[7] = Percent inhibition of [123I]UdR incorporation in the DNA synthesis assay in bone marrow cells at a concentration of 10 e-3 M; format: functional; settings: Mus musculus, Bone element; in the assay text read “[125I]UdR” for “[123I]UdR”; in short: as §3

SMILES | Inhibition (Osteoclast-like) [%] | inhibition at 100 µM (P388 [1]) [%] | inhibition at 100 µM (P815 [2]) [%] | Inhibition [3] [%] | inhibition at 1000 µM (P388 [4]) [%] | inhibition at 1000 µM (P388 [5]) [%] | inhibition at 1000 µM (P815 [6]) [%] | inhibition at 1000 µM [7] [%]
COc1ccc(CC(CO)NC(=O)/C=C/c2c(C)nc(O)nc2O)cc1 (stereo unspecified) | 0 | 0 | 0 | – | – | – | – | –
Cc1nc(O)nc(O)c1/C=C/C(=O)NCCc1ccc(Br)cc1 | – | – | – | 42 | 17 | 27 | 89 | 0
Cc1ccc(CCNC(=O)/C=C/c2c(C)nc(O)nc2O)cc1 | – | – | – | 35 | 0 | 0 | 11 | 0
Cc1nc(O)nc(O)c1/C=C/C(=O)NC(CO)Cc1ccccc1 (stereo unspecified) | – | – | – | 34 | 5 | 6 | 52 | 0
Cc1nc(O)nc(O)c1/C=C/C(=O)NC(CO)Cc1ccc(Br)cc1 (stereo unspecified) | – | – | – | 64 | 34 | 44 | 94 | 15
Cc1nc(O)nc(O)c1/C=C/C(=O)NCCC(=O)NCc1ccc(Br)cc1 | – | – | – | 29 | – | 23 | 69 | –
Cc1nc(O)nc(O)c1/C=C/C(=O)NCCc1ccccc1 | – | – | – | 34 | 9 | 1 | 2 | 0
COc1ccc(CCNC(=O)/C=C/c2c(C)nc(O)nc2O)cc1 | – | – | – | 44 | 2 | 0 | 0 | 0
COc1ccc(CNC(=O)CCNC(=O)/C=C/c2c(C)nc(O)nc2O)cc1 | – | – | – | 11 | – | 1 | 0 | –
Cc1ccc(CC(CO)NC(=O)/C=C/c2c(C)nc(O)nc2O)cc1 (stereo unspecified) | – | – | – | 40 | 0 | 4 | 65 | 0
Nc1ccn([C@@H]2O[C@H](CO)[C@@H](O)[C@@H]2O)c(=O)n1 [CYTARABINE] | – | – | – | – | 99 | – | – | 99
COc1ccc(C[C@H](N)C(=O)N[C@H]2[C@@H](O)[C@H](n3cnc4c(N(C)C)ncnc43)O[C@@H]2CO)cc1 [PUROMYCIN] | – | – | – | 61 | – | 64 | 98 | –
CSC[S@@+]([O-])CC(CO)NC(=O)/C=C/c1c(C)[nH]c(=O)[nH]c1=O (stereo partly specified) [SPARSOMYCIN] | – | – | – | 29 | – | 48 | – | –
